Experimental data as given in ChEMBL document CHEMBL2086235, “A novel thiazolidine compound induces caspase-9 dependent apoptosis in cancer cells” (Bioorg Med Chem, 2012).
Active and inactive are the calls of the source. The rule behind the calls is not given here.

Tests used:
Format in all cases: functional, cell-based
[1] = system: Huh-7; assay: Growth inhibition of human HuH7 cells incubated for 48 hrs by Giemsa staining
Summary of the method: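 Cells grown overnight, compound added from DMSO solution, then incubated 48 h more. Attached cells stained with Giemsa and photographed; qualitative read-out.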

[2] = system: Huh-7; assay: Induction of cell death in human HuH7 cells at 2.5 to 40 uM incubated for 72 hrs by SRB assay
Summary of the method: (§1)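 Cells seeded and grown 24 h at 37 °C, then treated 72 h in triplicate. Fixed with cold 10% TCA 1 h at 4 °C, stained with 0.4% SRB in 1% acetic acid 10 min, washed in 1% acetic acid. Dye solubilized in 10 mM Tris base; absorbance read at 515 nm. Normalized to DMSO control and Tz; three independent experiments.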

[3] = system: MCF7; assay: Induction of cell death in human MCF7 cells at 2.5 to 40 uM incubated for 72 hrs by SRB assay; summary of the method: as §1
[4] = system: HCT-116; assay: Induction of cell death in human HCT116 cells at 2.5 to 40 uM incubated for 72 hrs by SRB assay; summary of the method: as §1

CC(C)(C)C(=O)N(CC(=O)O)C[C@@H]1CSC(c2ccccc2)N1C(=O)c1ccccc1 (stereo partly drawn)
growth inhibition (GI) [1]: inactive

CC(C)(C)C(=O)N(CCc1ccsc1)C[C@@H]1CSC(c2ccccc2)N1C(=O)c1ccccc1 (stereo partly drawn)
Activity [2]: inactive | Activity [3]: inactive | Activity [4]: inactive | growth inhibition (GI) [1]: inactive

CCCCCCC(=O)N(CC(=O)O)C[C@@H]1CSC(c2ccccc2)N1C(=O)c1ccccc1 (stereo partly drawn)
growth inhibition (GI) [1]: inactive

CCCCCCC(=O)N(CC(=O)OC)C[C@@H]1CSC(c2ccccc2)N1C(=O)c1ccccc1 (stereo partly drawn)
growth inhibition (GI) [1]: inactive

CCCCCCC(=O)N(CCc1ccsc1)C[C@@H]1CSC(c2ccccc2)N1C(=O)c1ccccc1 (stereo partly drawn)
growth inhibition (GI) [1]: inactive

CCCCCCC(C)NC(=O)[C@@H]1CSC(c2ccccc2)N1C(=O)Cn1cc(C)c(=O)[nH]c1=O (stereo partly drawn)
growth inhibition (GI) [1]: inactive

CCCCCCCCCCC(=O)N(CC(=O)O)C[C@@H]1CSC(c2ccccc2)N1C(=O)c1ccccc1 (stereo partly drawn)
growth inhibition (GI) [1]: inactive

CCCCCCCCCCC(=O)N(CC(=O)OC)C[C@@H]1CSC(c2ccccc2)N1C(=O)c1ccccc1 (stereo partly drawn)
growth inhibition (GI) [1]: inactive

CCCCCCCCCCC(=O)N(CCc1ccsc1)C[C@@H]1CSC(c2ccccc2)N1C(=O)c1ccccc1 (stereo partly drawn)
growth inhibition (GI) [1]: inactive

CCCCCCCCCCCCNC(=O)[C@@H]1CSC(c2ccccc2)N1C(=O)Cn1cc(C)c(=O)[nH]c1=O (stereo partly drawn)
growth inhibition (GI) [1]: inactive

CCOC(=O)Cn1cc(C(=O)N2C(c3ccccc3)SC[C@H]2C(=O)OCC)nn1 (stereo partly drawn)
growth inhibition (GI) [1]: inactive

CCOC(=O)[C@@H]1CSC(c2ccccc2)N1C(=O)c1cn(CC(=O)OCc2ccccc2)nn1 (stereo partly drawn)
growth inhibition (GI) [1]: inactive

CCOC(=O)[C@@H]1CSC(c2ccccc2)N1C(=O)c1cn(CC(O)CO)nn1 (stereo partly drawn)
growth inhibition (GI) [1]: inactive

CCOC(=O)[C@@H]1CSC(c2ccccc2)N1C(=O)c1cn(CC2OCOC2(C)C)nn1 (stereo partly drawn)
growth inhibition (GI) [1]: inactive

CCOC(=O)[C@@H]1CSC(c2ccccc2)N1C(=O)c1cn(CCCCCCO)nn1 (stereo partly drawn)
growth inhibition (GI) [1]: inactive
